We go through 16 compounds from PubChem BioAssay AID488910 (Broad Institute, 2010).

Among all 20,000 compounds or so, about 25 (0.1%) were called active. For the sample, actives were picked, then their nearest neighbours and some compounds at random. A number with no mark means an inactive call.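 The calls were made as follows: active = mean replicate protection from cytokine-induced ATP loss at least 50% and at least 75% of replicates each reaching 50%; inconclusive = meets only one of the two criteria, mean or replicate share; inactive = fails both the mean and replicate share criteria.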

The assay can be described thus: protection of INS-1E cells from cytokine death, primary screen, ATP luminescence, single point (AID 488910). The following applies: INS-1E cytokine-induced death, 48 h, at 10 µM, active compounds read high, normalised: neutral wells 0, positive control 100. The method in brief: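 Assay system: INS-1E rat insulinoma cells. Amount: 8000 cells per well. Medium: phenol-red-free RPMI with 5% fetal bovine serum. Reagent: IL-1β, TNF-α and IFN-γ cytokine mix. Doses: one compound concentration, pin transfer. Schedule: 48 h co-treatment, 10 min post-lysis read. Detection: CellTiter-Glo luminescence measuring cellular ATP.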
Take `C[C@H]1CN([C@@H](C)CO)C(=O)Cc2cc(NC(=O)Cn3cnnn3)ccc2O[C@@H]1CN(C)Cc1ccc(-c2ccccc2)cc1`: the protection from cytokine-induced ATP loss was 5.19%.

Consider `CC(C)NC(=O)N(C)C[C@@H]1Oc2c(cccc2N(C)C)C(=O)N([C@@H](C)CO)C[C@H]1C`, for which the protection from cytokine-induced ATP loss is 10.2%.

Take `C[C@@H]1CCCCO[C@H](CN(C)C(=O)c2ccccc2)[C@@H](C)CN([C@H](C)CO)C(=O)c2cc(NC(=O)Nc3cccc4ccccc34)ccc2O1`: the protection from cytokine-induced ATP loss is -1.39%.

Regarding `CNC[C@H]1OCCCC[C@@H](C)Oc2ccc(NC(=O)Cc3ccccc3)cc2C(=O)N([C@H](C)CO)C[C@@H]1C`, the protection from cytokine-induced ATP loss was -7.6%.

On to `C[C@H]1CN([C@@H](C)CO)C(=O)Cc2cc(NC(=O)Cn3cnnn3)ccc2O[C@H]1CN(C)Cc1ccc(C(=O)O)cc1`, for which the protection from cytokine-induced ATP loss is 10.1%.

Regarding `C[C@H](CO)N1C[C@H](C)[C@@H](CN(C)S(=O)(=O)c2ccccc2)Oc2c(NC(=O)c3ccc(-c4nccs4)cc3)cccc2C1=O`, the protection from cytokine-induced ATP loss is 5.11%.

Regarding `C[C@@H]1CN([C@@H](C)CO)C(=O)c2cc(NC(=O)C3CCCCC3)ccc2O[C@@H]1CN(C)Cc1ccc(C(=O)O)cc1`, the protection from cytokine-induced ATP loss was 3.82%.

Consider `Cc1noc(C)c1NC(=O)N(C)C[C@@H]1Oc2ccc(NS(C)(=O)=O)cc2C(=O)N([C@@H](C)CO)C[C@@H]1C`, for which the protection from cytokine-induced ATP loss was 1.81%.

As for `COc1ccc(NC(=O)N(C)C[C@@H]2Oc3ccc(NC(=O)Cn4cnnn4)cc3C(=O)N([C@H](C)CO)C[C@@H]2C)cc1`, the protection from cytokine-induced ATP loss was 6.28%.

Turning to `COC(=O)CCCCCCC(=O)N/N=C/c1c(Cl)cc(OC)c(OC)c1Cl`, the protection from cytokine-induced ATP loss was 2.23%.

On to `C[C@H](CO)N1C[C@H](C)[C@H](CN(C)Cc2ccncc2)Oc2ccc(NC(=O)C3CCCCC3)cc2CC1=O`, for which the protection from cytokine-induced ATP loss is -9.96%.

On to `COc1ccc(NC(=O)N(C)C[C@H]2Oc3ccc(NC(=O)NC(C)C)cc3CC(=O)N([C@H](C)CO)C[C@H]2C)cc1`, for which the protection from cytokine-induced ATP loss was 14%.

For `Cc1ccc(S(=O)(=O)N(C)C[C@@H]2OCCCC[C@@H](C)Oc3ccc(NS(=O)(=O)c4ccccc4)cc3C(=O)N([C@H](C)CO)C[C@@H]2C)cc1`, the protection from cytokine-induced ATP loss was -4.67%.

On to `C[C@@H]1CCCCO[C@@H](CN(C)C(=O)CCCN(C)C)[C@@H](C)CN([C@H](C)CO)C(=O)c2cc(NC(=O)Nc3ccc(F)cc3)ccc2O1`, for which the protection from cytokine-induced ATP loss is 9.84%.

For the compound `COc1ccc(NC(=O)Nc2ccc3c(c2)CC(=O)N([C@@H](C)CO)C[C@H](C)[C@@H](CN(C)S(=O)(=O)c2cn(C)cn2)O3)cc1`, the protection from cytokine-induced ATP loss is 14.9%.

With `Cc1ccc(S(=O)(=O)Nc2cccc3c2O[C@@H](CN(C)S(=O)(=O)c2cccs2)[C@@H](C)CN([C@@H](C)CO)C3=O)cc1`, the protection from cytokine-induced ATP loss is -0.391%.
